Assay results reported in ChEMBL document CHEMBL2375268, “Design, synthesis and antiproliferative properties of some new 5-substituted-2-iminobenzimidazole derivatives” (Eur J Med Chem, 2013).

Experiments:
[1] = Antiproliferative activity against human LEP-3 cells after 24 hrs by MTS assay; assay type: cell-based; conditions: LEP-3, 24 h
Summary of the method: (§1)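 Compounds taken up in DMSO at 0.5 mg/ml stock, then diluted 1:10, 1:100, 1:1000 and 1:10 000. Cells exposed 24 h; cells in unmodified medium served as control. MTS added, 4 h at 37 °C in 5% CO2/95% air, absorbance read at 490 nm. Viability given as % of untreated control per concentration, mean of three independent assays. IC50 (cancer lines) or EC50 (Lep-3) derived from plotted curves.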

[2] = system: MDA-MB-231; test: Antiproliferative activity against human MDA-MB-231 cells after 24 hrs by MTS assay; assay type: functional, cell-based; conditions: MDA-MB-231, 24 h; summary of the method: as §1
[3] = system: HT-29; test: Antiproliferative activity against human HT-29 cells after 24 hrs by MTS assay; assay type: functional, cell-based; conditions: HT-29, 24 h; summary of the method: as §1
[4] = system: HepG2; test: Antiproliferative activity against human HepG2 cells after 24 hrs by MTS assay; assay type: functional, cell-based; conditions: HepG2, 24 h; summary of the method: as §1
[5] = system: HeLa; test: Antiproliferative activity against human HeLa cells after 24 hrs by MTS assay; assay type: functional, cell-based; summary of the method: as §1

| SMILES | IC50 [2] [nM] | IC50 [3] [nM] | EC50 [4] [nM] | EC50 [5] [nM] | EC50 [2] [nM] | EC50 [3] [nM] | IC50 [4] [nM] | IC50 [5] [nM] | EC50 [1] [nM] |
| --- | --- | --- | --- | --- | --- | --- | --- | --- | --- |
| N=c1n(CC(=O)N/N=C/c2ccc(F)cc2)c2ccc([N+](=O)[O-])cc2n1CC(=O)N/N=C/c1ccc(F)cc1 | – | – | – | – | 17 | 24.5 | 7.27 | 117 | 12.2 |
| CCOC(=O)Cn1c(=N)n(CC(=O)OCC)c2cc(C(=O)c3ccccc3)ccc21 | – | 0.64 | 70.1 | – | 0.28 | – | – | – | 73 |
| CCCCn1c(=N)n(CCCC)c2cc([N+](=O)[O-])ccc21 | – | – | 142 | 158 | 86 | 177 | – | – | 114 |

Continued, in another order:

| IC50 [2] [nM] | IC50 [3] [nM] | EC50 [4] [nM] | EC50 [5] [nM] | EC50 [2] [nM] | EC50 [3] [nM] | IC50 [4] [nM] | IC50 [5] [nM] | SMILES | EC50 [1] [nM] |
| --- | --- | --- | --- | --- | --- | --- | --- | --- | --- |
| 6.2 | 2.83 | 10.2 | 0.25 | – | – | – | – | N=c1n(CC(=O)N/N=C/c2ccc3c(c2)OCO3)c2ccc(C(=O)c3ccccc3)cc2n1CC(=O)N/N=C/c1ccc2c(c1)OCO2 | 0.21 |
| – | – | 94.1 | 0.015 | 119 | 46.7 | – | – | N#CCCCCn1c(=N)n(CCCCC#N)c2cc(C(=O)c3ccccc3)ccc21 | 68 |
